Activity calls are given as the source filed them. No cut-off for these calls is given here.

Tested on in the first test: not listed separately
Nature of the test: Antifungal activity against Malassezia pachydermatis at 1000 ug/disc after 48 hrs by disc diffusion assay. Format: functional.
Details: not given
In short, it runs like this: (§1)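 Fungal disc diffusion with inoculum from SDA spores (filamentous) or SDB culture (yeast). Test cultures were swabbed on agar, and discs at 1000 µg/disc were left 30 min at room temperature, with a solvent negative control. Plates were incubated 48 h at 27 °C. Zone of inhibition was measured in mm, and the experiment was repeated twice.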
(In general: A growth-free zone around the sample is the usual read-out of agar diffusion tests.)
On to `C#CCN1C(=O)C2(C3=C(C(=O)c4ccccc4C3=O)C3CCCN32)c2ccccc21` (stereo not drawn), for which the “inhibition zone (IZ)” value is “inactive”.
Same read-out and setting: as for `CN1CC2=C(C(=O)c3ccccc3C2=O)C12C(=O)c1cccc3cccc2c13` (stereo not drawn), the figure is 8 mm.
Still for that read-out and setting: as for `CN1C(=O)C2(C3=C(C(=O)c4ccccc4C3=O)C3CCCN32)c2ccccc21` (stereo not drawn), the figure is 10 mm.

The test system of another test is Candida albicans. Nature of the test: Antifungal activity against Candida albicans MTCC 227 at 1000 ug/disc after 48 hrs by disc diffusion assay. The conditions noted are these: MTCC 227, 48 h, read-out: IZ. It is filed as functional. Put shortly:
as §1
As to `C#CCN1C(=O)C2(C3=C(C(=O)c4ccccc4C3=O)C3CCCN32)c2ccccc21` (stereo not drawn), the zone of inhibition at 1000 µg/disc turned out to be 8 mm.
The same measure, in the same setting: as for `CN1CC2=C(C(=O)c3ccccc3C2=O)C12C(=O)c1cccc3cccc2c13` (stereo not drawn), the figure is 8 mm; as for `CN1C(=O)C2(C3=C(C(=O)c4ccccc4C3=O)C3CCCN32)c2ccccc21` (stereo not drawn), 10 mm.

In another test the test system is Botrytis cinerea. Nature of the test: Antifungal activity against Botrytis cinerea at 1000 ug/disc after 48 hrs by disc diffusion assay. It is filed as functional. The conditions noted are these: read-out: IZ. Put shortly:
as §1
Take `C#CCN1C(=O)C2(C3=C(C(=O)c4ccccc4C3=O)C3CCCN32)c2ccccc21` (stereo not drawn): the zone of inhibition at 1000 µg/disc came to 9 mm.
Still for that read-out and setting: as for `CN1CC2=C(C(=O)c3ccccc3C2=O)C12C(=O)c1cccc3cccc2c13` (stereo not drawn), the figure is 9 mm; as for `CN1C(=O)C2(C3=C(C(=O)c4ccccc4C3=O)C3CCCN32)c2ccccc21` (stereo not drawn), 8 mm.

A further test concerns Staphylococcus aureus. Nature of the test: Antibacterial activity against Staphylococcus aureus MTCC 96 at 1000 ug/disc after 24 hrs by disc diffusion assay. Format: functional.
Details: not given
Put shortly: (§2)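 Disc diffusion on Mueller Hinton agar. Cultures (about 10^4 CFU/ml) were swabbed on and dried 10 min. Discs loaded at 1000 µg/disc were left 30 min at room temperature for diffusion, with a solvent negative control. Plates were incubated 24 h at 37 °C. Inhibition zones were measured in mm, and the experiment was done twice.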
For `C#CCN1C(=O)C2(C3=C(C(=O)c4ccccc4C3=O)C3CCCN32)c2ccccc21` (stereo not drawn), the “inhibition zone (IZ)” value is “inactive”.

Staying with this test, now noted: MTCC 96, 24 h, read-out: IZ.
Turning to `CN1CC2=C(C(=O)c3ccccc3C2=O)C12C(=O)c1cccc3cccc2c13` (stereo not drawn), the zone of inhibition at 1000 µg/disc stood at 9 mm.
Same read-out and setting: the value for `CN1C(=O)C2(C3=C(C(=O)c4ccccc4C3=O)C3CCCN32)c2ccccc21` (stereo not drawn) was 10 mm.

For another test, the system named is Staphylococcus aureus. Nature of the test: Antibacterial activity against methicillin-resistant Staphylococcus aureus at 1000 ug/disc after 24 hrs by disc diffusion assay. Format: functional.
Details: not given
Put shortly: (§3)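 Disc diffusion on Mueller Hinton agar. Bacteria were grown 24 h at 37 °C in MHB and diluted to about 10^4 CFU/ml, swabbed onto plates and dried 10 min. Discs were loaded at 1000 μg/disc and held 30 min at room temperature for diffusion. Solvent served as negative control. After 24 h at 37 °C, inhibition zones were read in mm; run twice.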
Consider `C#CCN1C(=O)C2(C3=C(C(=O)c4ccccc4C3=O)C3CCCN32)c2ccccc21` (stereo not drawn), for which the “inhibition zone (IZ)” value is “inactive”.
With `CN1CC2=C(C(=O)c3ccccc3C2=O)C12C(=O)c1cccc3cccc2c13` (stereo not drawn), the “inhibition zone (IZ)” value is “inactive”.

The same test, now with this note: read-out: IZ.
As to `CN1C(=O)C2(C3=C(C(=O)c4ccccc4C3=O)C3CCCN32)c2ccccc21` (stereo not drawn), the zone of inhibition at 1000 µg/disc is 8 mm.

The test system of a further test is Micrococcus luteus. Nature of the test: Antibacterial activity against Micrococcus luteus at 1000 ug/disc after 24 hrs by disc diffusion assay. It is filed as functional. The conditions noted are these: read-out: IZ. Put shortly:
as §2
On to `C#CCN1C(=O)C2(C3=C(C(=O)c4ccccc4C3=O)C3CCCN32)c2ccccc21` (stereo not drawn), for which the zone of inhibition at 1000 µg/disc was 9 mm.
On the same count and under the same terms, as for `CN1CC2=C(C(=O)c3ccccc3C2=O)C12C(=O)c1cccc3cccc2c13` (stereo not drawn), the figure is 8 mm; as for `CN1C(=O)C2(C3=C(C(=O)c4ccccc4C3=O)C3CCCN32)c2ccccc21` (stereo not drawn), 9 mm.

For the next test, the system named is Klebsiella aerogenes. Nature of the test: Antibacterial activity against Enterobacter aerogenes MTCC 111 at 1000 ug/disc after 24 hrs by disc diffusion assay. Format: functional.
Details: not given
In short, it runs like this: as §2
As to `C#CCN1C(=O)C2(C3=C(C(=O)c4ccccc4C3=O)C3CCCN32)c2ccccc21` (stereo not drawn), the “inhibition zone (IZ)” value is “inactive”.
Regarding `CN1CC2=C(C(=O)c3ccccc3C2=O)C12C(=O)c1cccc3cccc2c13` (stereo not drawn), the “inhibition zone (IZ)” value was “inactive”.

Staying with this test, now noted: MTCC 111, 24 h, read-out: IZ.
As for `CN1C(=O)C2(C3=C(C(=O)c4ccccc4C3=O)C3CCCN32)c2ccccc21` (stereo not drawn), the zone of inhibition at 1000 µg/disc is 9 mm.

Another test concerns Proteus vulgaris. Nature of the test: Antibacterial activity against Proteus vulgaris MTCC 1771 at 1000 ug/disc after 24 hrs by disc diffusion assay. Format: functional. The conditions noted are these: MTCC 1771, 24 h, read-out: IZ. Put shortly:
as §2
Regarding `C#CCN1C(=O)C2(C3=C(C(=O)c4ccccc4C3=O)C3CCCN32)c2ccccc21` (stereo not drawn), the zone of inhibition at 1000 µg/disc came out at 8 mm.
Still for that read-out and setting: the value for `CN1CC2=C(C(=O)c3ccccc3C2=O)C12C(=O)c1cccc3cccc2c13` (stereo not drawn) was 8 mm; that for `CN1C(=O)C2(C3=C(C(=O)c4ccccc4C3=O)C3CCCN32)c2ccccc21` (stereo not drawn) was 8 mm.

Another test concerns Klebsiella pneumoniae. Nature of the test: Antibacterial activity against Klebsiella pneumoniae MTCC 109 at 1000 ug/disc after 24 hrs by disc diffusion assay. Format: functional.
Details: not given
Put shortly: as §2
Consider `C#CCN1C(=O)C2(C3=C(C(=O)c4ccccc4C3=O)C3CCCN32)c2ccccc21` (stereo not drawn), for which the “inhibition zone (IZ)” value is “inactive”.

The same test, now with this note: MTCC 109, 24 h, read-out: IZ.
`CN1CC2=C(C(=O)c3ccccc3C2=O)C12C(=O)c1cccc3cccc2c13` (stereo not drawn): the zone of inhibition at 1000 µg/disc worked out at 9 mm.
Turning to `CN1C(=O)C2(C3=C(C(=O)c4ccccc4C3=O)C3CCCN32)c2ccccc21` (stereo not drawn), the zone of inhibition at 1000 µg/disc came to 9 mm.

The subject of a further test is Salmonella typhimurium. Nature of the test: Antibacterial activity against Salmonella Typhimurium MTCC 1251 at 1000 ug/disc after 24 hrs by disc diffusion assay. The conditions noted are these: Salmonella enterica, MTCC 1251, 24 h; read-out: IZ. It is filed as functional, Salmonella enterica subsp. enterica serovar Typhimurium. In short, it runs like this:
as §2
On to `C#CCN1C(=O)C2(C3=C(C(=O)c4ccccc4C3=O)C3CCCN32)c2ccccc21` (stereo not drawn), for which the zone of inhibition at 1000 µg/disc worked out at 9 mm.
For the compound `CN1CC2=C(C(=O)c3ccccc3C2=O)C12C(=O)c1cccc3cccc2c13` (stereo not drawn), the zone of inhibition at 1000 µg/disc was 10 mm.
The same measure, in the same setting: as for `CN1C(=O)C2(C3=C(C(=O)c4ccccc4C3=O)C3CCCN32)c2ccccc21` (stereo not drawn), the figure is 11 mm.

A further test has as its system Salmonella enterica subsp. enterica serovar Paratyphi B. Nature of the test: Antibacterial activity against Salmonella paratyphi B at 1000 ug/disc after 24 hrs by disc diffusion assay. Format: functional.
Details: not given
Put shortly:
as §3
Regarding `CN1CC2=C(C(=O)c3ccccc3C2=O)C12C(=O)c1cccc3cccc2c13` (stereo not drawn), the “inhibition zone (IZ)” value is “inactive”.
Still for that read-out and setting: as for `CN1C(=O)C2(C3=C(C(=O)c4ccccc4C3=O)C3CCCN32)c2ccccc21` (stereo not drawn), the entry is “inactive”.

Staying with this test, now noted: read-out: IZ.
Take `C#CCN1C(=O)C2(C3=C(C(=O)c4ccccc4C3=O)C3CCCN32)c2ccccc21` (stereo not drawn): the zone of inhibition at 1000 µg/disc came to 8 mm.
